For series [1], the system named is Human alphaherpesvirus 1. The series can be described thus: Antiviral activity against ACV-resistant Herpes simplex virus 1 AR-29 infected in African green monkey Vero cells assessed as inhibition of viral infection measured after 72 hrs by crystal violet staining based plaque reduction assay. The class given is functional, organism-based. Conditions: Human alphaherpesvirus 1, AR-29, Vero. The method, boiled down: (§1)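 Plaque reduction in Vero cells. Mangiferin at 3.12, 6.25, 12.5 or 25 μg/mL is added at infection (0 h) with HSV-1 (10^5 PFU/mL). Agarose overlay with 25 mM MgCl2, 72 h at 37 °C/5% CO2, 20% formaldehyde fix, 0.5% crystal violet stain. %VI is taken against virus control. IC50 comes from linear regression of inhibition curves. Triplicate independent experiments.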

For series [2], the system named is Human alphaherpesvirus 1. Kind of series: Virucidal activity against ACV-sensitive Herpes simplex virus 1 KOS infected in African green monkey Vero cells assessed as inhibition of viral inhibition at 25 ug/mL measured after 1 hr by plaque reduction assay relative to control. The class given is functional. Conditions: Human alphaherpesvirus 1, strain KOS. The method, boiled down: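 HSV-1 KOS suspension incubated with mangiferin (3.12–25 μg/mL) 1 h at 37 °C, then put on Vero cells for plaque reduction: agarose overlay with MgCl2, 72 h, crystal violet staining. %VI against virus control; triplicate independent experiments.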
For orientation: Plaques are areas of infected cells; plaque reduction assays count them against a control.

Series [3] has as its system Human alphaherpesvirus 1. The series can be described thus: Antiviral activity against ACV-sensitive Herpes simplex virus 1 KOS infected in African green monkey Vero cells assessed as inhibition of viral infection at 3.12 ug/ml measured after 72 hrs by crystal violet staining based plaque reduction assay relative to control. The class given is functional. Particulars: Human alphaherpesvirus 1, strain KOS. In a few lines: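 Vero monolayers infected with HSV-1 KOS (10^5 PFU/mL) with mangiferin (3.12, 6.25, 12.5, 25 μg/mL) added at infection (0 h). Overlay of nutrient agarose with 25 mM MgCl2; plaques counted after 72 h at 37 °C, 5% CO2, fixed in 20% formaldehyde/PBS and stained with 0.5% crystal violet. %VI versus virus control; triplicate experiments.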

A short description of series [4]: Toxicity in Balb/c mouse infected with ACV-sensitive Herpes simplex virus 1 KOS assessed as effect on body weight at 0.7% w/w applied topically 5 times a day at 3 hrs interval for 10 days measured on day 10 post infection. Particulars: in vivo, topical_or_ocular.
Series [5] relates to Human alphaherpesvirus 1. Kind of series: Antiviral activity against ACV-resistant Herpes simplex virus 1 AR-29 infected in African green monkey Vero cells assessed as suppression of viral replication by measuring reduction in ICP4 production at 12.5 ug/ml measured after 24 hrs by immunofluorescence assay relative to control. On the set-up: scale not given: the % may be the effect or the level left. Type of series: functional. In a few lines: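 Vero cells on coverslips, infected with HSV-1 AR-29 and given mangiferin (1.56–12.5 μg/mL) at 0 h. At 24 h they are acetone-fixed (−20 °C, 20 min) and blocked with 2% skim milk. Stained with mouse anti-ICP4 and FITC anti-mouse IgG. 100 cells per coverslip are scored by fluorescence microscopy, inhibition relative to infected untreated cells. Duplicate experiments.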

Series [6] has as its system Human alphaherpesvirus 1. The series can be described thus: Antiviral activity against ACV-sensitive Herpes simplex virus 1 KOS infected in male Balb/c mouse assessed as change in epidermis thickness at 0.7% w/w applied topically 5 times a day at 3 hrs interval for 10 days measured on day 10 post infection by H and E staining based histological analysis. Conditions: strain KOS.

Series [7] deals with Human alphaherpesvirus 1. The series can be described thus: Antiviral activity against ACV-sensitive Herpes simplex virus 1 KOS infected in African green monkey Vero cells assessed as inhibition of viral infection at 25 ug/ml measured after 72 hrs by crystal violet staining based plaque reduction assay relative to control. The class given is functional. Conditions: Human alphaherpesvirus 1, strain KOS. In a few lines:
as §1

Series [8] deals with Human alphaherpesvirus 1. Kind of series: Antiviral activity against ACV-resistant Herpes simplex virus 1 AR-29 infected in African green monkey Vero cells assessed as inhibition of viral adsorption at 25 ug/mL preincubated for 30 mins and measured after 1 hr by plaque reduction assay relative to control. Conditions: Human alphaherpesvirus 1, AR-29, Vero. The class given is functional. In a few lines:
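Vero cells pre-chilled 30 min at 4 °C, then given mangiferin (3.12–25 μg/mL) together with HSV-1 AR-29 (10^5 PFU/mL) for 1 h adsorption at 4 °C. Plaque reduction assay follows: nutrient agarose overlay with 25 mM MgCl2, 72 h at 37 °C/5% CO2, formaldehyde fixation, crystal violet stain. %VI = [1 − PFU treated/PFU virus control] × 100.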

The nature of series [9]: Selectivity index, ratio of CC50 for African green monkey Vero cells to IC50 for Herpes simplex virus 1 KOS infected in African green monkey Vero cells. The class given is toxicity. Particulars: read-out: Ratio CC50/IC50. The method, boiled down:
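SI = CC50 (Vero, MTT, 72 h) / IC50 from plaque reduction with mangiferin added at infection (0 h) against HSV-1 AR-29 or KOS; IC50 by linear regression of viral inhibition curves.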

Series [10] deals with Human alphaherpesvirus 1. Kind of series: Antiviral activity against ACV-sensitive Herpes simplex virus 1 KOS infected in female Balb/c mouse assessed as change in dermis thickness at 0.7% w/w applied topically 5 times a day at 3 hrs interval for 10 days measured on day 10 post infection by H and E staining based histological analysis. Particulars: strain KOS.
Series [11] relates to Human alphaherpesvirus 1. Kind of series: Antiviral activity against ACV-sensitive Herpes simplex virus 1 KOS infected in female Balb/c mouse assessed as change in epidermis thickness at 0.7% w/w applied topically 5 times a day at 3 hrs interval for 10 days measured on day 10 post infection by H and E staining based histological analysis. Conditions: strain KOS.
Series [12] can be described thus: Toxicity in Balb/c mouse infected with ACV-resistant Herpes simplex virus 1 AR-29 assessed as death at 0.7% w/w applied topically 5 times a day at 3 hrs interval for 10 days measured on day 10 post infection. Particulars: in vivo, topical_or_ocular.
The nature of series [13]: Cytotoxicity against African green monkey Vero cells assessed as reduction in cell viability incubated for 72 hrs by MTT assay. Type of series: cell-based. Conditions: chlorocebus sabaeus. In a few lines:
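Vero cells exposed to mangiferin 31.25–500 μg/mL for 72 h at 37 °C, 5% CO2. Viability read by MTT as At/Ac × 100 versus untreated cells; CC50 from linear regression.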
For orientation: Tetrazolium dyes change colour on reduction, which living cells bring about.

The test system of series [14] is Human alphaherpesvirus 1. Kind of series: Antiviral activity against ACV-resistant Herpes simplex virus 1 AR-29 infected in female Balb/c mouse assessed as reduction in skin lesion at 0.7% w/w applied topically 5 times a day at 3 hrs interval for 10 days. Type of series: functional, organism-based. In a few lines:
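Balb/c mice, 5 weeks old, six per group. Right mid-flank depilated under i.p. anaesthesia, needle-scarified 24 h later and inoculated with 70 μL HSV-1 AR-29 (10^5 PFU/mL). Topical 0.7% w/w O/W emulsion or ACV cream (50 mg/g) starts 4 h post-infection, 5 times daily for 10 days. Lesions are scored daily.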

For series [15], the system named is Human alphaherpesvirus 1. The series can be described thus: Antiviral activity against ACV-sensitive Herpes simplex virus 1 KOS infected in male Balb/c mouse assessed as reduction in vesicles at 0.7% w/w applied topically 5 times a day at 3 hrs interval for 10 days measured on day 2 post infection. Type of series: functional, organism-based. Particulars: strain KOS. The method, boiled down:
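Balb/c mice (5 weeks, 22–27 g; six per group, sexes tested separately) had the right mid-flank depilated under i.p. anaesthesia and needle-scarified 24 h later. They were inoculated with 70 μL HSV-1 KOS (10^5 PFU/mL). From 4 h post-infection, O/W emulsion with 0.7% w/w mangiferin or ACV cream (50 mg/g) was applied topically 5 times daily for 10 days. Lesions were scored daily.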

In brackets after ≈: the same amount, converted by molar mass. Activity calls are given as the source filed them. No cut-off for these calls is given here.

On to `O=c1c2cc(O)c(O)cc2oc2cc(O)c([C@@H]3O[C@H](CO)[C@@H](O)[C@H](O)[C@H]3O)c(O)c12` [MANGIFERIN], for which the IC50 in the series with Human alphaherpesvirus 1 [1] worked out at 2.9 µg/mL (≈ 6.87 µM). The inhibition at 25 µg/mL with Human alphaherpesvirus 1 [2] was found to be 74.8%; in the series with Human alphaherpesvirus 1 [7], 100%; in the series on Human alphaherpesvirus 1 [8], 74%. Besides, the inhibition at 3.12 µg/mL in the series with Human alphaherpesvirus 1 [3] is 37.5%. Besides, the Activity result in series [4] was “Non-Toxic”; with Human alphaherpesvirus 1 [5] it was 54.1%; in [12], “Non-Toxic”. Besides, the result in the series with Human alphaherpesvirus 1 [6], in the series with Human alphaherpesvirus 1 [10], with Human alphaherpesvirus 1 [11] and with Human alphaherpesvirus 1 [15] was inactive. In addition, in series [9], the selectivity ratio is over 143. For the same compound, in series [13], the CC50 at 72 h is over 500 µg/mL. For the same compound, the result in the series on Human alphaherpesvirus 1 [14] was Active.

Broadly, the IC50 is the concentration needed to halve the response being measured. A word on the inhibition: it is how much of the control response was suppressed. One may read the CC50 as the concentration giving 50% cytotoxicity.
